Source: PMC6422976 (Osteoporosis International, 2018)

Columns and labels:
[1] = Comparative single-dose PK of teriparatide; format: in vivo, human; details: for tlast / Cmax / tmax / AUC0-tlast: single 20 μg/80 μL s.c. dose, N = 51; for tlast: AM ± SD; for Cmax: ELISA; for Cmax / AUC0-tlast: GM (GCV%); for tmax: Median (Minimum, Maximum); for AUC0-tlast: abdomen, PTH(1-34) ELISA
Summary of the method: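 Randomised, double-blind, two-period, two-sequence cross-over in healthy women aged 18–55 y (BMI 18.5–27.0 kg/m2). Single 20 μg/80 μL s.c. abdominal injection of test or reference teriparatide at hour 0, with a 24 h washout. Plasma sampled pre-dose and at 10–240 min. High-sensitivity human PTH(1-34) ELISA. Non-compartmental parameters; ANOVA on ln values; geometric mean test/reference ratios with 94.12% CI (α 0.0294, two-stage design).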

serum calcium = test: Serum calcium; format: in vivo, human; details: for Serum-corrected calcium Cmax, mean / Serum-corrected calcium tmax, mean / Serum-corrected calcium AUC0-tlast, geom. mean / Serum-corrected calcium Cmax, geom. mean / Serum-corrected calcium AUC0-tlast, median / Serum-corrected calcium Cmax, median / Serum-corrected calcium tmax, median: single 20 μg/80 μL s.c. injection, healthy women, N = 53; for Serum-corrected calcium Cmax, mean / Serum-corrected calcium tmax, mean: arithmetic mean; for Serum-corrected calcium AUC0-tlast, geom. mean / Serum-corrected calcium Cmax, geom. mean: geometric mean
Summary of the method: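 Serum drawn within 2.5 h before dosing and at 120, 180 and 240 min and 6, 8 and 12 h after a single 20 μg/80 μL s.c. dose. Total calcium measured photometrically via the NM-BAPTA complex under alkaline conditions (LLOQ 0.8 mg/dl). Values albumin-corrected as Ca (mmol/L) + ((40 − ALB (g/L)) × 0.02). AUC0-tlast, Cmax and tmax calculated.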

[2] = Safety: treatment emergent adverse events in healthy women; format: in vivo, human; details: single 20 μg s.c.; for TEAE: General disorders and administration site conditions: number of subjects (%)
Summary of the method: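 Healthy women received single 20 μg/80 μL s.c. injections in each cross-over period. Monitoring covered physical examinations, vital signs, ECGs, pulse oximetry, adverse events, injection-site reactions and clinical laboratory tests. Adverse events in the washout were assigned to the preceding treatment. Results were summarised per treatment arm as subject counts; Fisher's exact test.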

[3] = after at least 12 months of treatment, 20 μg daily s.c. doses; cited from earlier work
[4] = RGB-10/reference, two-stage design
[5] = RGB-10/reference, two-stage design, acceptance range 80.00–125.00%
[6] = geometric mean ratio = 100 * (RGB-10/reference)
[7] = geometric least-squares mean from ANOVA, single 20 μg s.c., healthy women

Substance: teriparatide [RGB-10]
- bioequivalence conclusion ([1]; 94.12% CIs of GMRs of AUC0-tlast and Cmax within 80–125%): bioequivalent
- 94.12% CI of GMR, AUC0-inf [1, 4]: 83.75–96.33%
- 94.12% CI of GMR, t1/2 [1, 4]: 83.28–100.29%
- 94.12% CI of GMR, AUC0-tlast [1, 5]: 85.20–98.60%
- 94.12% CI of GMR, Cmax [1, 5]: 85.51–99.52%
- extent, total extent and peak teriparatide exposure (AUC0-tlast, AUC0-inf, Cmax) lower than for the reference ([1]; based on GMR, plasma): 8 to 10%
- GMR% AUC0-inf [1, 6]: 89.82%
- GMR% AUC0-tlast [1, 6]: 91.66%
- GMR% Cmax [1, 6]: 92.25%
- GMR% t1/2 [1, 6]: 91.39%
- tlast ([1]; healthy women): 2.49 ± 0.729 h
- Cmax ([1]; healthy women): 82.4 (40.1%) pg/mL
- tmax ([1]; healthy women): 0.334 (0.166, 0.585) h
- AUC0-tlast ([1]; healthy women): 91.8 (40.9%) pg*h/mL
- half-life shorter than for the reference ([1]; in vivo): 9%
- mean CL/F higher than for the reference product ([1]; in vivo): approximately 13%
- mean Vz/F compared with the reference ([1]; in vivo): similar
- 95% CIs of the GMR of corrected calcium (serum calcium; RGB-10/reference): 99–101%
- GMR of serum calcium AUC (serum calcium; RGB-10/reference): 99.93%
- GMR of serum calcium Cmax (serum calcium; RGB-10/reference): 99.87%
- median difference of serum calcium tmax (serum calcium; RGB-10 versus reference): 0.001
- Serum-corrected calcium Cmax, mean (serum calcium): 2.35 mmol/L
- Serum-corrected calcium tmax, mean (serum calcium): 5.21 h
- Serum-corrected calcium AUC0-tlast, geom. mean (serum calcium): 27.59 mmol·h/L
- Serum-corrected calcium Cmax, geom. mean (serum calcium): 2.35 mmol/L
- Serum-corrected calcium AUC0-tlast, median (serum calcium): 27.56 mmol·h/L
- Serum-corrected calcium Cmax, median (serum calcium): 2.34 mmol/L
- Serum-corrected calcium tmax, median (serum calcium): 6.00 h
- TEAE: General disorders and administration site conditions [2]: 13 (24%)
- serious adverse events (SAEs) [2]: no SAEs observed

Substance: teriparatide [Reference, reference compound]
- AUC0-inf, geometric LSM [1, 7]: 0.11566 ng·h/mL
- AUC0-tlast, geometric LSM [1, 7]: 0.10086 ng·h/mL
- Cmax, geometric LSM [1, 7]: 0.09018 ng/mL
- t1/2, geometric LSM [1, 7]: 0.72 h
- tlast ([1]; healthy women): 2.58 ± 0.707 h
- Cmax ([1]; healthy women): 89.2 (37.1%) pg/mL
- tmax ([1]; healthy women): 0.417 (0.167, 0.667) h
- AUC0-tlast ([1]; healthy women): 99.0 (35.0%) pg*h/mL
- Serum-corrected calcium Cmax, mean (serum calcium): 2.35 mmol/L
- Serum-corrected calcium tmax, mean (serum calcium): 5.03 h
- Serum-corrected calcium AUC0-tlast, geom. mean (serum calcium): 27.61 mmol·h/L
- Serum-corrected calcium Cmax, geom. mean (serum calcium): 2.35 mmol/L
- Serum-corrected calcium AUC0-tlast, median (serum calcium): 27.56 mmol·h/L
- Serum-corrected calcium Cmax, median (serum calcium): 2.34 mmol/L
- Serum-corrected calcium tmax, median (serum calcium): 6.00 h
- TEAE: General disorders and administration site conditions [2]: 8 (15%)
- patients with anti-teriparatide antibodies [3]: 2.8%
